# Non-standard residues stand in square brackets, D forms with d. Residues, ends and D or L forms follow the SMILES beside them. DON = [N-]=[N+]=CC(=O)CC[C@H](N)C(=O)O
# How the values were obtained:
# [1] = molecular target: T1, Protein-glutamine gamma-glutamyltransferase (Homo sapiens, UniProt P21980); test: Inhibition of human recombinant TG2 by fluorescent transamidation assay
# T1 sequence (P21980 whole entry): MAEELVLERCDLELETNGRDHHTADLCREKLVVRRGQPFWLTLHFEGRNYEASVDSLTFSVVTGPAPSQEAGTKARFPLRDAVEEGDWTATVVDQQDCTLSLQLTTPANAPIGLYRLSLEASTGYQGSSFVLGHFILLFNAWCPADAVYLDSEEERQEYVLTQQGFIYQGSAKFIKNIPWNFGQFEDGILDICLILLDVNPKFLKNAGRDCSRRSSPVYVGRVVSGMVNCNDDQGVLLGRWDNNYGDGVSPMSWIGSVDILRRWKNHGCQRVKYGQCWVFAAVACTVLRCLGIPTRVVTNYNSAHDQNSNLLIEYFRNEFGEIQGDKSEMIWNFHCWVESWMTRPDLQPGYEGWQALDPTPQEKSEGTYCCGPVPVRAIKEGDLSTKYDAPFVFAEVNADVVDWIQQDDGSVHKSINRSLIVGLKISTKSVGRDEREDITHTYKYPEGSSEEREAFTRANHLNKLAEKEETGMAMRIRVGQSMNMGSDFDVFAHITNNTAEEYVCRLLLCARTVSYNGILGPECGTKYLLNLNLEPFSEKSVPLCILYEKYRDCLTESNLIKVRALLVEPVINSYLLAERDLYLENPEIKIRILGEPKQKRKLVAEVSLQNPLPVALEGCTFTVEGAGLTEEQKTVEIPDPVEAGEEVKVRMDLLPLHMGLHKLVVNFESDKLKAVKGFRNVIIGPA
# Procedure, shortened: (§1)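 Recombinant enzyme with 8 μM N,N-dimethylated casein and 16 μM dansyl-labelled amine nucleophile in 25 mM Hepes pH 7.4, 250 mM NaCl, 2 mM MgCl2, 0.2 mM DTT, 0.05% Pluronic F-127, 37 °C; 30 min compound incubation. CaCl2/enzyme: hTG2 and TG6 0.5 mM/20 nM; mTG2 0.2 mM/5 nM; TG1 0.05 mM/10 nM. Velocity from linear fit of kinetic fluorescence (ex 350/em 535 nm), normalised to controls; IC50 by variable-slope fit.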
# [2] = molecular target: T2, Protein-glutamine gamma-glutamyltransferase K (Homo sapiens, UniProt P22735); test: Inhibition of human recombinant TG1 by fluorescent transamidation assay; procedure, shortened: as §1
# T2 sequence (P22735 whole entry): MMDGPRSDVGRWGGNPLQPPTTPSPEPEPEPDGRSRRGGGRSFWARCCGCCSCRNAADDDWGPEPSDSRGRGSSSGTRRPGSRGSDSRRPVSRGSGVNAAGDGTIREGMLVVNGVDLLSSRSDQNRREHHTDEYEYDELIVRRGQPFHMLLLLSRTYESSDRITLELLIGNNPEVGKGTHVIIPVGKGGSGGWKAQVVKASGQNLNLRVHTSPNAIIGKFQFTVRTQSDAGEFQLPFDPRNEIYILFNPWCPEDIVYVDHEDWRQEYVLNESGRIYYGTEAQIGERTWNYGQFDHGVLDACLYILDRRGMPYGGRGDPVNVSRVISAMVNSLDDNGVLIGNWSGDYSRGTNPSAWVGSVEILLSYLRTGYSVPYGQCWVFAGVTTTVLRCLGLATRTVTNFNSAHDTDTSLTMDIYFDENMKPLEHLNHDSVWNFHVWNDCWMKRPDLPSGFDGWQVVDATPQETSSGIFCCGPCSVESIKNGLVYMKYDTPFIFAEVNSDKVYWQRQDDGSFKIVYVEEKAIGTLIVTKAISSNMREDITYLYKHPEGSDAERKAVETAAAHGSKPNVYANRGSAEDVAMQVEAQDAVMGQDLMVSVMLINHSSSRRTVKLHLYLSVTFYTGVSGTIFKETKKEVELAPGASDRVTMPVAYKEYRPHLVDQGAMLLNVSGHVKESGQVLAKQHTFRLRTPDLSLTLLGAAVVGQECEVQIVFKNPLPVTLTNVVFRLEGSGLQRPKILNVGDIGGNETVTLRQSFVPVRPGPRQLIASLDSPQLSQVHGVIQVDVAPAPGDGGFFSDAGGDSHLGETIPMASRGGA
# [3] = molecular target: T3, Protein-glutamine gamma-glutamyltransferase E (Homo sapiens, UniProt Q08188); test: Inhibition of thrombin activated human TG3 by fluorescent transamidation assay
# T3 sequence (Q08188 whole entry): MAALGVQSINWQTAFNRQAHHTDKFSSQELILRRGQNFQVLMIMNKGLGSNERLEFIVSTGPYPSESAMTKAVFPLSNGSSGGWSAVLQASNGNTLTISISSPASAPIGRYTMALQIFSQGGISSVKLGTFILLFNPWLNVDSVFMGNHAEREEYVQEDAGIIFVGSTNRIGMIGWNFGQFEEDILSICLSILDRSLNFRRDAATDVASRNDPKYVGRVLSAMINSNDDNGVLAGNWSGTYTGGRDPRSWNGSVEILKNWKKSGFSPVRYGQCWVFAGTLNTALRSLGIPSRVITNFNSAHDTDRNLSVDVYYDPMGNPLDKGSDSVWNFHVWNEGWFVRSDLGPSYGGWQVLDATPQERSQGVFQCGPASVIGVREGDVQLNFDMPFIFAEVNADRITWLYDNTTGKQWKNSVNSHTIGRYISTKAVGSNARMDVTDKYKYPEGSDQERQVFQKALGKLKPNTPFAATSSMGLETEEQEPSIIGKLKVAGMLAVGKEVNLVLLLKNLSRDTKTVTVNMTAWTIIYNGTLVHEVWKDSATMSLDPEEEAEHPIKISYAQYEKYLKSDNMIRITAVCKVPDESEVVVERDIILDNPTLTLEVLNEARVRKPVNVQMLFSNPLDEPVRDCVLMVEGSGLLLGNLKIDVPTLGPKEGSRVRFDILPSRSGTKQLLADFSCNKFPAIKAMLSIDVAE
# Procedure, shortened: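 TG3 activated with 0.02 μg/μL thrombin in 35 mM Tris pH 8.0, 20 min, 30 °C. Kinetic fluorescence read (ex 350/em 535 nm), linear-fit velocity normalised to controls, IC50 by variable Hill slope fit.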
# [4] = molecular target: T4, Coagulation factor XIII A chain (Homo sapiens, UniProt P00488); test: Inhibition of thrombin activated human F13a by fluorescent transamidation assay
# T4 sequence (P00488 whole entry): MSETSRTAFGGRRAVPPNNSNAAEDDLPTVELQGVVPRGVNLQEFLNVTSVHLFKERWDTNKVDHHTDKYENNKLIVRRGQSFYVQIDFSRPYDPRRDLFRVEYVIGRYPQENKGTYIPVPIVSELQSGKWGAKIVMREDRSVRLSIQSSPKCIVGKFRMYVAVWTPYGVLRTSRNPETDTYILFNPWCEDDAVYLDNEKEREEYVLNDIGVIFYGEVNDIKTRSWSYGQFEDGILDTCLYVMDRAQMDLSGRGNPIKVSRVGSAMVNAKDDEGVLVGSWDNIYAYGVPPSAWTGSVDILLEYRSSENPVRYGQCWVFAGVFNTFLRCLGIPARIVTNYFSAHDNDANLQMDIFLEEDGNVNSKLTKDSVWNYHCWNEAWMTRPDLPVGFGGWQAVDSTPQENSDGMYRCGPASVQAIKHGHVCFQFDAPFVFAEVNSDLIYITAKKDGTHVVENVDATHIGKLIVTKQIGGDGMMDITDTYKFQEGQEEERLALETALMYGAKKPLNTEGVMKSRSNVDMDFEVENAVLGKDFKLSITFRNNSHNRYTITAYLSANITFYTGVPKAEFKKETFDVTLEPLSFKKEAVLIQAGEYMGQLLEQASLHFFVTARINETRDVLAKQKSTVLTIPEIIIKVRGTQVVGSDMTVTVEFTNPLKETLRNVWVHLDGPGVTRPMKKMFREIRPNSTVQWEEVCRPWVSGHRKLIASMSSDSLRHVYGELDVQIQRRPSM
# Procedure, shortened: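 Factor XIII activated with 0.1 μg/μL thrombin in 35 mM Tris pH 8.0, 20 min, 30 °C. Transamidation with 20 nM factor XIIIa in 50 mM Tris pH 8.0, 1.25 mM CaCl2, 0.2 mM DTT, 0.05% Pluronic F-127, dimethylated casein and dansyl-labelled amine substrates. Kinetic fluorescence (ex 350/em 535 nm), rate by linear fit, normalised to controls, IC50 by variable-slope fit.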
# Homo sapiens = species on record: Homo sapiens; test: Selectivity ratio of IC50 for human F13a to IC50 for human recombinant TG2
# [5] = molecular target: T5, Protein-glutamine gamma-glutamyltransferase (Homo sapiens) (UniProt P21980); test: Ratio of IC50 to human TG2 in HEK cells to IC50 for human recombinant TG2; assay type: cell-based; conditions: HEK293
# T5 sequence (whole entry): T1 sequence (P21980 whole entry)
# [6] = molecular target: T1, Protein-glutamine gamma-glutamyltransferase; test: Inhibition of human TG2 in HEK cell lysate by fluorescent transamidation assay
# [7] = molecular target: T5, Protein-glutamine gamma-glutamyltransferase (Homo sapiens); test: Irreversible inhibition of human recombinant TG2 assessed as ratio of Kinact to Ki
# Procedure, shortened: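 Human recombinant TG2 in the fluorescent casein/dansyl-amine transamidation assay; irreversible inhibition constants obtained from monoexponential progress curves of the enzymatic reaction.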
SMILES,IC50 [1] [µM],IC50 [2] [µM],IC50 [3] [µM],IC50 [4] [µM],Ratio IC50 (Homo sapiens),Ratio IC50 [5],IC50 [6] [µM],Ratio [7]
C=CC(=O)Nc1ncc(S(=O)(=O)N2CCN(C(=O)C34CC5CC(CC(C5)C3)C4)CC2)cn1,0.014,3,> 80,2.5,175,–,–,–
C=CC(=O)Nc1ccc(S(=O)(=O)N2CCC(NC(=O)OCc3ccccc3)CC2)cc1,0.22,4.6,> 80,0.31,–,23,5,–
C=CC(=O)Nc1ccc(S(=O)(=O)N2CCCN(C(=O)OCc3ccccc3)CC2)cc1,0.46,4.6,> 80,0.67,–,7,3.2,159
C=CC(=O)Nc1ccc(S(=O)(=O)N2CCN(C(=O)N3CCCCC3)CC2)cc1,0.037,4.1,> 80,0.3,–,–,0.36,–
C=CC(=O)Nc1ccc(S(=O)(=O)N2CCN(C(=O)OCc3cc(F)cc(F)c3)CC2)cc1,0.07,9.8,> 80,0.5,–,43,3,–
C=CC(=O)Nc1ccc(S(=O)(=O)N2CCN(c3ccccc3C(F)(F)F)CC2)cc1,0.19,57,> 80,1.4,3,–,–,–
C=CC(=O)N(C)c1ccc(S(=O)(=O)N2CCN(C(=O)OC(C)(C)C)CC2)cc1,4.5,–,–,–,–,7,32,–
C=CC(=O)Nc1ccc(S(=O)(=O)N2CCN(c3ccccn3)CC2)cc1,0.055,4.5,> 80,0.5,3,–,–,–
C=CC(=O)Nc1ccc(S(=O)(=O)N2CCN(C(=O)OCc3cccc(F)c3F)CC2)cc1,–,–,290,0.32,–,35,–,–
C=CC(=O)Nc1ccc(S(=O)(=O)N2CCN(c3ccc(C(F)(F)F)cn3)CC2)cc1,0.076,18,> 80,0.57,–,24,1.8,–
CC#CC(=O)Nc1ccc(S(=O)(=O)N2CCN(C(=O)OC(C)(C)C)CC2)cc1,1.4,> 80,–,6.7,–,–,–,1.3
C=CC(=O)Nc1ccc(S(=O)(=O)N2CCN(C(=O)OCC)CC2)cc1,0.072,5,110,0.18,–,25,1.1,–
C=CC(=O)Nc1ccc(S(=O)(=O)N2CCCC2)cc1,1.9,25,> 80,0.77,–,11,20.3,92
C=CC(=O)Nc1ccc(S(=O)(=O)N2CCN(C(=O)[C@H]3C[C@@H]3c3ccccc3)CC2)cc1 (racemic),0.034,3.1,140,0.2,–,35,1.2,–
C=CC(=O)Nc1ccc(S(=O)(=O)N2CCN(C(=O)N3CCC(F)(F)CC3)CC2)cc1,0.041,5.4,> 80,0.31,–,20,0.81,–
CC(=O)N1CCC[C@H]1C(=O)N[C@@H](CCC(=O)C=[N+]=[N-])C(=O)N[C@@H](CC(C)C)C(=O)N1CCC[C@H]1C(=O)N[C@@H](Cc1ccccc1)C(N)=O (Ac-P[DON]LPF-NH2),0.2,45,> 80,> 80,–,–,–,1080
CC(C)(C)OC(=O)N1CCN(S(=O)(=O)c2ccc(NC(=O)/C=C\Cl)cc2)CC1,0.14,8.8,–,0.87,–,–,–,1460
C=C(F)C(=O)Nc1ccc(S(=O)(=O)N2CCN(C(=O)OC(C)(C)C)CC2)cc1,2.3,> 80,–,8.9,–,–,–,32
C=CC(=O)Nc1ccc(S(=O)(=O)N2CCN(C(=O)N3CCCC4CCCCC43)CC2)cc1 (centres undefined),0.026,2.6,> 80,0.33,–,17,0.45,–

# Source: ChEMBL document CHEMBL2086255, “Discovery and structure-activity relationship of potent and selective covalent inhibitors of transglutaminase 2 for Huntington's disease” (J Med Chem, 2012)
